The structures appear in SMILES notation. The source made the active and inactive calls. The rule behind the calls is not given here. A value given as a limit tells only on which side of the number the result lay.

Data set [1] in a line: (§1) Cytotoxic activity against mock-infected human MT4 cellls assessed as reduction in cell viability by MTT assay. The data set is classed as cell-based. Conditions: mock-infected MT4 cells. In short, it runs like this: (§2)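 Mock-infected MT-4 cells (6×10^5 cells/mL) run in parallel with infected wells. Compounds tested as serial five-fold dilutions in triplicate. Viability read by MTT at 540/690 nm after 5 days, using the median OD of two or three wells. CC50 is the concentration reducing mock-infected cell viability by 50%. '>' marks the highest concentration tested that was non-cytotoxic.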

Data set [2] can be described thus: Selectivity index, ratio of CC50 for cytotoxic activity against mock-infected human MT4 cells to EC50 for antiviral activity against HIV2 ROD […] infected in human MT4 cells. It is filed as toxicity, cell-based. Conditions: mock-infected (CC50) and HIV2 ROD infected (EC50). In short, it runs like this: (§3)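 SI calculated as CC50 (mock-infected MT-4, MTT, 5 days) divided by EC50 against HIV-1 IIIB or HIV-2 ROD in MT-4 cells measured in the same MTT cytoprotection assay.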

In data set [3] the test system is Human immunodeficiency virus 2. Put plainly: Antiviral activity against HIV2 ROD […] infected in human MT4 cells assessed as inhibition of viral-induced cytopathic effect by MTT assay. It is filed as functional, organism-based, ISOLATE ROD. In short, it runs like this: (§4)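 MT-4 cells resuspended at 6×10^5 cells/mL and infected with HIV-1 IIIB or HIV-2 ROD at 100-300 CCID50. Compounds tested as serial five-fold dilutions in triplicate wells. Viability read by MTT reduction at 540 and 690 nm after 5 days. Median OD of two or three wells used. EC50 is the concentration giving 50% protection from viral cytopathicity.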

In data set [4] the test system is Human immunodeficiency virus 1. In words: Antiviral activity against HIV1 3B infected in human MT4 cells assessed as inhibition of viral-induced cytopathic effect by MTT assay. It is filed as functional, organism-based. In a few lines:
as §4

Data set [5] in a line: Selectivity index, ratio of CC50 for cytotoxic activity against mock-infected human MT4 cells to EC50 for antiviral activity against HIV1 3B infected in human MT4 cells. The data set is classed as toxicity, cell-based. Conditions: mock-infected (CC50) and HIV1 3B infected (EC50). In short, it runs like this: as §3
For data set [6], the target named is Human immunodeficiency virus type 1 reverse transcriptase (Human immunodeficiency virus 1) (UniProt Q72547). Put plainly: Inhibition of RNase H inhibition activity of HIV-1 BH10 reverse transcriptase expressed in Escherichia coli at 100 uM pre-incubated for 5 mins before [32P]-labeled template primer 31Trna/21P addition by polyacrylamide gel electrophoresis method. In short, it runs like this:
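Recombinant WT HIV-1 BH10 RT (20-40 nM) preincubated with compound for 5 min at 37°C. Buffer: 50 mM Tris-HCl pH 8.0, 50 mM NaCl, 5 mM MgCl2, 5% DMSO. Reactions started with 25 nM 5'-[32P]-labeled 31Trna/21P template-primer. Sampled from 0 to 4 min at 37°C, quenched with EDTA/formamide, and resolved by denaturing PAGE.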

In the next data set the test system is MT4. The data set is described as §1. Conditions: mt4. It is filed as cell-based. In a few lines:
as §2

[7] abbreviates: Human immunodeficiency virus 2, ISOLATE ROD, MT4.
The mark [8] stands for this setting: Human immunodeficiency virus 1, 3B, MT4.

Consider `Cc1cccc(Cn2cc(Cn3c(=O)n(O)c(=O)c4cc(Br)ccc43)nn2)c1`, for which the CC50 in data set [1] is 24 µM. Also, the selectivity ratio in data set [2] and in data set [5] was less than 1 throughout. Moreover, the EC50 in data set [3] (setting [7]) and in data set [4] (setting [8]) was more than 24 µM in each case.

As to `O=c1c2cc(Br)ccc2n(Cc2cn(Cc3ccc(F)c(F)c3)nn2)c(=O)n1O`, the CC50 in data set [1] was determined as 24.7 µM. For the same compound, the selectivity ratio in data set [2] and in data set [5] was less than 1 throughout. Further, the EC50 in data set [3] (setting [7]) and in data set [4] (setting [8]) was more than 24.7 µM in each case.

Consider `O=c1nc(Nc2cccc(-c3cn(-c4cccc5ccccc45)nn3)c2)c2cccnc2n1O`, for which the CC50 in data set [1] was more than 279 µM. Further, the selectivity ratio is more than 4 in data set [2] and more than 10 in data set [5]. Also, the results for the EC50 in data set [3] (setting [7]) and in data set [4] (setting [8]) were 69.4 µM and 27.1 µM, respectively.

On to `O=c1c2cc(Br)ccc2n(Cc2cn(Cc3cccc(F)c3)nn2)c(=O)n1O`, for which the CC50 in data set [1] came to 24.9 µM. Moreover, the selectivity ratio in data set [2] and in data set [5] was less than 1 throughout. For the same compound, the EC50 in data set [3] (setting [7]) and in data set [4] (setting [8]) was more than 24.9 µM throughout.

Regarding `Cc1nnc(C(=O)NC(C)(C)c2nc(C(=O)NCc3ccc(F)cc3)c(O)c(=O)n2C)o1`, in data set [1], the CC50 is more than 55.8 µM. The EC50 in data set [3] (setting [7]) was 0.011 µM; in data set [4] (setting [8]), 0.0078 µM.

Regarding `O=c1c2cc(Br)ccc2n(Cc2cn(Cc3ccc(F)cc3)nn2)c(=O)n1O`, in data set [1], the CC50 turned out to be 25.1 µM. Moreover, the selectivity ratio in data set [2] and in data set [5] was less than 1 each time. For the same compound, the EC50 in data set [3] (setting [7]) and in data set [4] (setting [8]) was more than 25.1 µM in each case. Also, the inhibition result in data set [6] is “Active”.

As for `Cc1ccccc1Cn1cc(Cn2c(=O)n(O)c(=O)c3cc(Br)ccc32)nn1`, the CC50 in data set [1] stood at 17.8 µM. The selectivity ratio in data set [2] and in data set [5] was less than 1 each time. The EC50 in data set [3] (setting [7]) and in data set [4] (setting [8]) was more than 17.8 µM in each case.

Take `O=C(Cn1cc(-c2cccc(Nc3nc(=O)n(O)c4ncccc34)c2)nn1)c1ccc(F)cc1`: the CC50 in data set [1] was more than 273 µM. In addition, the selectivity ratio in data set [2] is 1; in data set [5], more than 91. Besides, the concentration for a half-maximal effect (EC50) is more than 273 µM in data set [3] (setting [7]) and 3 µM in data set [4] (setting [8]).

`O=c1c2cc(Br)ccc2n(Cc2cn(Cc3ccc([N+](=O)[O-])cc3)nn2)c(=O)n1O`: the CC50 in data set [1] was found to be 22.4 µM. Further, the selectivity ratio in data set [2] and in data set [5] was less than 1 throughout. Besides, the EC50 in data set [3] (setting [7]) and in data set [4] (setting [8]) was more than 22.4 µM throughout.

Turning to `O=C(Cn1cc(-c2cccc(Nc3nc(=O)n(O)c4ncccc34)c2)nn1)Nc1ccccc1`, the CC50 in data set [1] was more than 275 µM. Moreover, the selectivity ratio in data set [2] is 1; in data set [5], more than 10. For the same compound, the EC50 in data set [3] (setting [7]) was more than 275 µM; in data set [4] (setting [8]), 26.8 µM.

On to `O=c1c2cc(Br)ccc2n(Cc2cn(Cc3ccc(Cl)cc3)nn2)c(=O)n1O`, for which, in data set [1], the CC50 was 24.1 µM. The selectivity ratio in data set [2] and in data set [5] was less than 1 in each case. Further, the EC50 in data set [3] (setting [7]) and in data set [4] (setting [8]) was more than 24.1 µM throughout.

For `O=c1nc(Nc2cccc(-c3cn(CCCc4ccccc4)nn3)c2)c2cccnc2n1O`, in data set [1], the half-maximal cytotoxic concentration (CC50) came to 239 µM. The selectivity ratio in data set [2] was less than 1; in data set [5], 9. In addition, the values for the EC50 in data set [3] (setting [7]) and in data set [4] (setting [8]) were more than 239 µM and 26.1 µM, respectively.

On to `O=c1c2cc(Br)ccc2n(Cc2cn(Cc3ccc(Br)cc3)nn2)c(=O)n1O`, for which the CC50 in data set [1] is 21.8 µM. Also, the selectivity ratio in data set [2] and in data set [5] was less than 1 each time. Also, the EC50 in data set [3] (setting [7]) and in data set [4] (setting [8]) was more than 21.8 µM in each case.

For `Cc1ccc(Cn2cc(-c3ccccc3Nc3nc(=O)n(O)c4ncccc34)nn2)cc1`, the CC50 in data set [1] is 1.1 µM. Moreover, the selectivity ratio in data set [2] and in data set [5] was less than 1 throughout. Further, the EC50 in data set [3] (setting [7]) and in data set [4] (setting [8]) was more than 1.1 µM in each case.

With `O=c1c2cc(Br)ccc2n(Cc2cn(Cc3ccccc3)nn2)c(=O)n1O`, in data set [1], the CC50 is 23.7 µM. Moreover, the selectivity ratio in data set [2] and in data set [5] was less than 1 throughout. For the same compound, the EC50 in data set [3] (setting [7]) and in data set [4] (setting [8]) was more than 23.7 µM in each case.

With `O=c1nc(Nc2cccc(-c3cn(CCc4ccccc4)nn3)c2)c2cccnc2n1O`, the CC50 in data set [1] was more than 294 µM. Moreover, the selectivity ratio in data set [2] is more than 20; in data set [5], more than 31. In addition, the EC50 in data set [3] (setting [7]) came out at 14.6 µM; in data set [4] (setting [8]) it was 9.5 µM.

As for `O=c1nc(Nc2cccc(-c3cn(Cc4ccc(F)cc4)nn3)c2)c2cccnc2n1O`, the CC50 in data set [1] was more than 291 µM. The selectivity ratio is more than 103 in data set [2] and more than 318 in data set [5]. Further, the EC50 in data set [3] (setting [7]) was determined as 2.82 µM; in data set [4] (setting [8]), 0.92 µM.

Turning to `Cc1nnc(C(=O)NC(C)(C)c2nc(C(=O)NCc3ccc(F)cc3)c(O)c(=O)n2C)o1` [RALTEGRAVIR POTASSIUM], the CC50 in the data set with MT4 is more than 51.8 µM. Besides, the EC50 came out at 0.016 µM in data set [3] and 0.0077 µM in data set [4].

In the case of `O=C(Cn1cc(-c2cccc(Nc3nc(=O)n(O)c4ncccc34)c2)nn1)Nc1ccc(C(F)(F)F)cc1`, the CC50 in data set [1] is more than 239 µM. The selectivity ratio in data set [2] and in data set [5] was 1 throughout. For the same compound, the EC50 in data set [3] (setting [7]) and in data set [4] (setting [8]) was more than 239 µM throughout.

In the case of `O=c1nc(Nc2ccccc2-c2cn(Cc3ccc(F)cc3)nn2)c2cccnc2n1O`, the CC50 in data set [1] worked out at 2.7 µM. Further, the selectivity ratio in data set [2] and in data set [5] was less than 1 in each case. Besides, the EC50 in data set [3] (setting [7]) and in data set [4] (setting [8]) was more than 2.7 µM throughout.

Consider `O=C(Cn1cc(-c2cccc(Nc3nc(=O)n(O)c4ncccc34)c2)nn1)Nc1ccc(F)cc1`, for which, in data set [1], the CC50 is more than 265 µM. The selectivity ratio was 1 in data set [2] and more than 1 in data set [5]. Moreover, the EC50 was more than 265 µM in data set [3] (setting [7]) and 232 µM in data set [4] (setting [8]).

Consider `COc1cc2c(cc1Cc1cccc(Cl)c1F)c(=O)c(C(=O)O)cn2[C@H](CO)C(C)C`, for which, in data set [1], the CC50 worked out at 6.3 µM. In addition, the EC50 was found to be 0.0038 µM in data set [3] (setting [7]) and 0.0023 µM in data set [4] (setting [8]).

As to `O=c1c2cc(Br)ccc2n(Cc2cn(Cc3ccccc3Cl)nn2)c(=O)n1O`, the CC50 in data set [1] is 22.3 µM. Also, the selectivity ratio in data set [2] and in data set [5] was less than 1 throughout. For the same compound, the EC50 in data set [3] (setting [7]) and in data set [4] (setting [8]) was more than 22.3 µM each time.

Values taken from ChEMBL document CHEMBL4177583, “1-Hydroxypyrido[2,3-d]pyrimidin-2(1H)-ones as novel selective HIV integrase inhibitors obtained via privileged substructure-based compound libraries” (Bioorg Med Chem, 2017).
